Tested on: HEp-2 viability, luminescence (CellTiter-Glo)
Experiment: viability of uninfected HEp-2 host cells – cell-based, synthesized compounds, set 9, cytotoxicity control for RSV antiviral project, dose response (AID 504826)
How it was run: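 Test system: uninfected HEp-2 human cells, ATP-based viability; Measure: % viability and fitted CC50; Signal: CellTiter-Glo ATP luminescence; Timing: compound exposure six days at 37 °C, 5% CO2.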

SMILES	CC50 [µM]
COCCCNC(=O)c1ccc(Cn2c(=O)c3ccccc3n(Cc3ccc([N+](=O)[O-])cc3)c2=O)cc1	115
COCCCNC(=O)c1ccc(Cn2c(=O)c3ccccc3n(Cc3ccc(C)c(C(F)(F)F)c3)c2=O)cc1	75.2
Cc1ccc(C)c(NC(=O)[C@@H]2CCCN2S(=O)(=O)c2cccc3cccnc23)c1	25
COCCCNC(=O)c1ccc(Cn2c(=O)c3ccccc3n(Cc3ccc(Br)cc3)c2=O)cc1	126
COCCCNC(=O)c1ccc(Cn2c(=O)c3ccccc3n(Cc3ccc(C(F)(F)F)cc3)c2=O)cc1	95.7
COc1ccccc1CNC(=O)C1CCN(S(=O)(=O)c2cccc3nonc23)CC1	146
COCCCNC(=O)c1ccc(Cn2c(=O)c3ccccc3n(Cc3ccc(OC)cc3)c2=O)cc1	121

— PubChem BioAssay AID504826 (Southern Research Specialized Biocontainment Screening …, 2011)
